A short description of data set [1]: Binding affinity to pyridoxal-5'-phosphate assessed as formation of PLP-aldimine by NMR spectroscopy. The essentials:
(§1)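 Compound and PLP solutions prepared in 100 mM phosphate buffer in D2O, pD held near 8.0; chemical shifts followed by NMR after mixing.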

The target of data set [2] is T1, Alanine racemase (Geobacillus stearothermophilus) (UniProt P10724).
T1 sequence (whole entry): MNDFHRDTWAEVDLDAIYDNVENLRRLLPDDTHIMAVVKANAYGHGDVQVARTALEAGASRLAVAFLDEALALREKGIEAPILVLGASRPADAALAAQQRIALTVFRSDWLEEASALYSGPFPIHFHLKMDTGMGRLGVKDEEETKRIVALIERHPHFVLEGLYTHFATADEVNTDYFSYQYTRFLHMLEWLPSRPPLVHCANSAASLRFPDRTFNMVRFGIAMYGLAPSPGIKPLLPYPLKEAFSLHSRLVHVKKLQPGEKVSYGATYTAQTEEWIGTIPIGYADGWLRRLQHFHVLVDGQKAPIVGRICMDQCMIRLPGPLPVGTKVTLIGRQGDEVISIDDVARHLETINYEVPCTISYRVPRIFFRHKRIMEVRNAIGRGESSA
The data set can be described thus: Inhibition of Bacillus stearothermophilus alanine racemase assessed as formation of L-alanine at 5 mM in phosphate buffer of pH 8 treated for 15 to 20 mins before addition of substrate by HPLC analysis in presence of 10 uM PLP. The essentials:
(§2)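 Enzyme in 50 mM phosphate buffer pH 8.0 with 10 μM PLP, preincubated with 5 mM inhibitor at room temperature for 15-20 min. Substrate added near KM: alanine racemase 5 mM D-alanine (L-alanine formed); SDH 50 mM L-serine (SDH partially purified, ~50%, from E. coli BL21-RIL); transaminase 5 mM L-aspartic acid plus 5 mM α-ketoglutarate. Products analysed by HPLC.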

The nature of data set [3]: Binding affinity to pyridoxal-5'-phosphate assessed as formation of PLP-aldoxime at 5 mM after 1 hr by UV/vis spectroscopy. The essentials:
(§3)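 PLP and compound solutions in 100 mM phosphate buffer pH 8.0 mixed 1:1, giving 300 μM PLP and 5 mM compound final. Incubated 1 h at room temperature, then absorbance scanned from 310 to 500 nm.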

Data set [4] has as its target T2, L-serine dehydratase/L-threonine deaminase (Rattus norvegicus) (UniProt P09367).
T2 sequence (whole entry): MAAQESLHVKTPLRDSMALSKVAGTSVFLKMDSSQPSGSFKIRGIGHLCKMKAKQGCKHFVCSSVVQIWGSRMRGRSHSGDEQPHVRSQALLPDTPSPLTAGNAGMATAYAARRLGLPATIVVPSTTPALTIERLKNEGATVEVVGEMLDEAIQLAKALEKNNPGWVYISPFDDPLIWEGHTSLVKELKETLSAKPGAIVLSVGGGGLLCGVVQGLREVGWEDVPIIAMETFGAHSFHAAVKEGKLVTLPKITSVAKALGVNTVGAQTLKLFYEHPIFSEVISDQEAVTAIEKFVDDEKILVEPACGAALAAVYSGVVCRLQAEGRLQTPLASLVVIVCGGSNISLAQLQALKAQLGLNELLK
The experiment in a line: Inhibition of rat SDH expressed in Escherichia coli BL21-RIL assessed as formation of pyruvate at 5 mM in phosphate buffer of pH 8 treated for 15 to 20 mins before addition of substrate by HPLC analysis in presence of 10 uM PLP. The essentials: as §2

For data set [5], the target named is T3, Serine racemase (Mus musculus) (UniProt Q9QZX7).
T3 sequence (whole entry): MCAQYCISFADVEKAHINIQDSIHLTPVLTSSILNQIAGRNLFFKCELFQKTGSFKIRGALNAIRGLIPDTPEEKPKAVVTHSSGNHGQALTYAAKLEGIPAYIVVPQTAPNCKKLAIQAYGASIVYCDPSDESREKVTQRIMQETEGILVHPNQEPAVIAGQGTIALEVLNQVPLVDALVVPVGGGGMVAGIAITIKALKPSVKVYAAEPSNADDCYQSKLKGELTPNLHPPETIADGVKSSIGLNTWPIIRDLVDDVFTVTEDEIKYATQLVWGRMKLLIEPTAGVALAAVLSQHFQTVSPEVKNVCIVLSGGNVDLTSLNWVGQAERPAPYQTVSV
The experiment in a line: Inhibition of mouse recombinant serine racemase expressed in Escherichia coli MC1061 assessed as formation of D-serine at 5 mM in phosphate buffer of pH 8 treated for 15 to 20 mins before addition of substrate by HPLC analysis in presence of 10 uM PLP.

Data set [6] is described as follows: Binding affinity to 4-5 mM pyridoxal-5'-phosphate assessed as formation of PLP-aldimine by ESI-MS analysis. In a few lines: (§4)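 Compound weighed into PLP stock at about 1:1 molar ratio with PLP, with or without 200 mM ammonium sulfate pH 8.0. Mixture diluted 40- to 100-fold in water and analysed by ESI-MS in negative ion mode.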
The nature of data set [7]: Binding affinity to pyridoxal-5'-phosphate assessed as PLP-amino acid Schiff base interaction at 5 mM after 1 hr by UV/vis spectroscopy. In a few lines:
as §3

The target in data set [8] is T4, Serine racemase (Homo sapiens) (UniProt Q9GZT4).
T4 sequence (whole entry): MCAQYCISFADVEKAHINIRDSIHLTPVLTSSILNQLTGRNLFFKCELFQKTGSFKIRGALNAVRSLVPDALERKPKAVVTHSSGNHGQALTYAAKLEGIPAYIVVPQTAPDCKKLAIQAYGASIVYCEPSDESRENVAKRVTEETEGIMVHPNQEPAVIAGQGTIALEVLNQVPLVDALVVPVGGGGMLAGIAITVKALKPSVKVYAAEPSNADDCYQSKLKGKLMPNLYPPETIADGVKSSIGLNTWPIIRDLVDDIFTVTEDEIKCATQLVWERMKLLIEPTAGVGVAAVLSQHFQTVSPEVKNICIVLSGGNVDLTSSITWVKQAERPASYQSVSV
The experiment in a line: Inhibition of human recombinant serine racemase assessed as formation of D-serine at 5 mM in phosphate buffer of pH 8 treated for 15 to 20 mins before addition of substrate by HPLC analysis in presence of 10 uM PLP. The essentials: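 Recombinant human SR assayed as for mouse SR: pH 8.0 buffer with 10 μM PLP, 1 mM ATP, 1 mM MgCl2, 5 mM DTT, 5 mM L-serine and 5 mM compound. Incubated 30 min at 37 C, stopped with HClO4; D-serine measured by HPLC.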

Data set [9] can be described thus: Inhibition of broad-range bacterial transaminase assessed as formation of L-glutamic acid at 5 mM in phosphate buffer of pH 8 treated for 15 to 20 mins before addition of substrate by HPLC analysis in presence of 10 uM PLP. The essentials: as §2
In data set [10] the target is T5, Serine racemase (Mus musculus, UniProt Q9QZX7).
T5 sequence (Q9QZX7 whole entry): T3 sequence (whole entry)
The data set can be described thus: Inhibition of mouse recombinant serine racemase expressed in Escherichia coli MC1061 assessed as formation of D-serine after 30 mins by HPLC analysis. The essentials:
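Mouse SR (E. coli MC1061, arabinose-induced, three-step chromatography, ~90% pure) incubated in pH 8.0 buffer with 10 μM PLP, 1 mM ATP, 1 mM MgCl2, 5 mM DTT. Screening used 5 mM L-serine and 5 mM test compound; IC50 runs varied inhibitor at 5 mM L-serine. 30 min at 37 C, stopped with 0.3 M HClO4; D-serine quantified by HPLC. Duplicate or triplicate runs.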

Data set [11] deals with T5, Serine racemase. The data set can be described thus: Inhibition of mouse recombinant serine racemase expressed in Escherichia coli MC1061 assessed as formation of D-serine after 30 mins by Linewaver-burk and Eadie-Hofstee plot analysis. The essentials: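 Mouse SR racemization at varied L-serine and inhibitor concentrations, pH 8.0, 10 μM PLP, 30 min at 37 C. End-point HPLC measured D-serine peak area relative to a glycine internal standard, in triplicate. Global nonlinear fit followed by linear transformation.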

In data set [12] the target is T4, Serine racemase (Homo sapiens). The data set can be described thus: Inhibition of human recombinant serine racemase assessed as formation of D-serine at 5 mM treated for 15 to 20 mins before addition of substrate by HPLC analysis in presence of increasing concentration of PLP.
Data set [13] deals with T3, Serine racemase (Mus musculus). The experiment in a line: Inhibition of mouse recombinant serine racemase expressed in Escherichia coli MC1061 assessed as formation of D-serine at 5 mM after 30 mins by HPLC analysis in presence of 5 fold molar excess of MgCl2 over compound.
The nature of data set [14]: Binding affinity to pyridoxal-5'-phosphate assessed as formation of syn- and anti-PLP-aldoxime by NMR spectroscopy. The essentials:
as §1

Data set [15] is described as follows: Binding affinity to pyridoxal-5'-phosphate assessed as formation of PLP-aldoxime by ESI-MS analysis. The essentials:
as §4

Data set [16] can be described thus: Chemical stability assessed as hydrolysis-associated hydroxylamine formation at 0.05 mM after 1 hr in phosphate buffer of pH 7.4. The format is physicochemical. The settings on record: pH 7.4, 1 h, 50 µM. The essentials: (§5)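 Compound at 0.5 mM or 0.05 mM, diluted from fresh 10 mM stocks, held in 100 mM phosphate buffer pH 8.0 or 7.4 at room temperature for 0, 30 or 60 min. Picrylsulfonic acid then added; released hydroxylamine read as absorbance at 494 nm 15 min later.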

A short description of data set [17]: Chemical stability assessed as hydrolysis-associated hydroxylamine formation at 0.05 mM after 1 hr in phosphate buffer of pH 8. The format is physicochemical. Conditions: pH 8, 1 h, 50 µM. In a few lines:
as §5

For data set [18], the target named is T3, Serine racemase (Mus musculus). The data set can be described thus: Inhibition of mouse recombinant serine racemase expressed in Escherichia coli MC1061 assessed as formation of D-serine at 5 mM treated for 15 to 20 mins before addition of substrate by HPLC analysis in presence of increasing concentration of PLP.

Active and inactive are the calls of the source. The calls are words filed in the database; no cut-off is given here.

Turning to `N[C@@H](CC(=O)NO)C(=O)O`, the result in data set [1], in data set [3], in data set [6] and in data set [7] was Active. Besides, the inhibition result in data set [2] and in data set [9] was “inactive” each time. Also, the inhibition result in data set [4], in data set [5] and in [8] was “Active” in each case. For the same compound, in [10], the half-inhibitory concentration (IC50) (in general, the concentration that inhibits the measured activity by half) stood at 1300 µM.

On to `O=C(CC(=O)NO)NO` [MALONODIHYDROXAMIC ACID], for which the Ki – broadly, the dissociation constant of the complex between target and ligand, obtained from inhibition or displacement – in [11] amounted to 417 µM. Also, the inhibition result in data set [12] and in data set [18] was “inactive” throughout. Also, the inhibition result in data set [13] and in data set [5] was “Active” each time. For the same compound, the outcome in data set [3], in data set [14] and in data set [15] was Active. Moreover, the Stability entry in data set [16] and in [17] was “Unstable” in each case. The IC50 in [10] came to 370 µM.

Values taken from ChEMBL document CHEMBL1156073, “Hydroxamic acids as a novel family of serine racemase inhibitors: mechanistic analysis reveals different modes of interaction with the pyridoxal-5'-phosphate cofactor” (J Med Chem, 2009).
